Experiments:
Liver microsome [1] = assay: Drug metabolism in human liver microsomes assessed as 5beta-hydroxylcinobufagin formation at 100 uM at 37 degC after 30 mins by […] in presence of 1 uM ketoconazole CYP3A4 inhibitor; assay type: ADME; conditions: 0.5 h
Liver microsome [2] = assay: Drug metabolism in human liver microsomes assessed as 1alpha-hydroxylcinobufagin formation at 100 uM at 37 degC after 30 mins […] in presence of 10 uM furafylline CYP1A2 inhibitor; assay type: ADME; conditions: 0.5 h
Liver microsome [3] = assay: Drug metabolism in human liver microsomes assessed as 1alpha-hydroxylcinobufagin formation at 100 uM at 37 degC after 30 mins […] in presence of 2.5 uM 8-methoxypsoralen CYP2A6 inhibitor; assay type: ADME; conditions: 0.5 h
[4] = Drug metabolism in cynomolgus monkey liver microsomes assessed as 1alpha-hydroxylcinobufagin formation at 100 uM at 37 degC after 30 mins by UFLC-ESI-MS analysis in presence of 10 uM furafylline CYP1A2 inhibitor; assay type: ADME, Macaca fascicularis; conditions: 0.5 h
Summary of the method: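 Chemical inhibition: selective P450 inhibitors (furafylline, sulfaphenazole, ketoconazole) added to liver microsome incubations in 100 mM potassium phosphate pH 7.4 with NADPH-generating system at 37°C. Hydroxylated metabolite formation quantified by UFLC at 294 nm against standards. Mean ± S.D. of three experiments in duplicate.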

Liver microsome [5] = assay: Drug metabolism in human liver microsomes assessed as 5beta-hydroxylcinobufaginn formation per mg of protein at 100 uM […] by UFLC-ESI-MS analysis; assay type: ADME; conditions: 0.5 h
[6] = Drug metabolism in cynomolgus monkey liver microsomes assessed as 5beta-hydroxylcinobufaginn formation per mg of protein at 100 uM […] by UFLC-ESI-MS analysis; assay type: ADME, Macaca fascicularis; conditions: 0.5 h
[7] = Drug metabolism in Swiss-Hauschka (ICR) mouse liver microsomes assessed as 5beta-hydroxylcinobufaginn formation per mg of protein at 100 uM at 37 degC after 30 mins by UFLC-ESI-MS analysis; assay type: ADME; conditions: 0.5 h
Summary of the method: (§1)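 Liver microsomes (0.3 mg protein/ml) incubated with 100 µM substrate at 37°C for 30 min, in 100 mM potassium phosphate pH 7.4 with NADPH-generating system (1 mM NADP+, 10 mM glucose 6-phosphate, 1 unit/ml G6PDH, 4 mM MgCl2). Acetonitrile ≤1% final. Stopped with ice-cold acetonitrile and centrifuged. Metabolites identified by UFLC-ESI-MS and quantified by UFLC-DAD at 294 nm against authentic standard curves.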

[8] = Drug metabolism in Colony-bred Chinese Bama minipig liver microsomes assessed as 5beta-hydroxylcinobufaginn formation at 100 uM at 37 degC after 30 mins by UFLC-ESI-MS analysis; assay type: ADME, Sus scrofa; conditions: pig, 0.5 h, read-out: Km(app); summary of the method: as §1

Compound: CC(=O)O[C@H]1[C@H]2O[C@]23[C@@H]2CC[C@@H]4C[C@@H](O)CC[C@]4(C)[C@H]2CC[C@]3(C)[C@H]1c1ccc(=O)oc1 [CINOBUFAGIN]
- Drug metabolism (Liver microsome [1]): metabolite_not_detected
- Drug metabolism (Liver microsome [2]): metabolite_detected
- Drug metabolism (Liver microsome [3]): metabolite_detected
- Drug metabolism [4]: metabolite_detected
- Vmax (Liver microsome [5]): 1.17 nmol/min/mg
- Vmax [6]: 1.84 nmol/min/mg
- Vmax [7]: 6.51 nmol/min/mg
- Km [8]: 11.9 µM

Reference: ChEMBL document CHEMBL3526081 (Drug Metab Dispos, 2011)
